Measurements reported in ChEMBL document CHEMBL1122048, “Adriamycin analogues. Preparation of 9,10-anhydrodaunorubicin, 9,10-anhydroadriamycin, and some related compounds” (1982).

Each compound was assayed on CCRF-CEM (assay: In vitro growth inhibitory activity against CCRF-CEM (human lymphoblastic leukemic) cells.). Details: read-out: ID50 (the source's name).
Assay type: functional
Outline: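 Human lymphoblastic leukemia CCRF-CEM cultures exposed to drug for 48 h. The value is the concentration inhibiting culture growth by 50% relative to untreated controls.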
In the case of `COc1cccc2c1C(=O)c1c(O)c3c(c(O)c1C2=O)C=C(C(C)=O)C[C@@H]3O`, the IC50 is reported as 10000 nM. `CCCCC(=O)OCC(=O)[C@@H]1Cc2c(O)c3c(c(O)c2[C@@H](OC2CC(NC(=O)C(F)(F)F)C(O)C(C)O2)C1)C(=O)c1c(OC)cccc1C3=O` (stereo partly drawn) showed an IC50 of 4710 nM. `COc1cccc2c1C(=O)c1c(O)c3c(c(O)c1C2=O)C=C(C(C)=O)CC3` was tested, and the IC50 was > 10000 nM. Compound `CCCCC(=O)OCC(=O)[C@]1(O)Cc2c(O)c3c(c(O)c2[C@@H](OC2CC(NC(=O)C(F)(F)F)C(O)C(C)O2)C1)C(=O)c1c(OC)cccc1C3=O` (stereo partly drawn) has an IC50 of 230 nM. In the case of `COc1cccc2c1C(=O)c1c(O)c3c(c(O)c1C2=O)C[C@@H](C(C)=O)CC3`, the IC50 is reported as > 10000 nM. For `COc1ccc(C(OCC(=O)C2=Cc3c(O)c4c(c(O)c3[C@@H](OC3CC(NC(=O)C(F)(F)F)C(O)C(C)O3)C2)C(=O)c2c(OC)cccc2C4=O)(c2ccccc2)c2ccccc2)cc1` (stereo partly drawn), the IC50 was > 5000 nM. With `COc1cccc2c1C(=O)c1c(O)c3c(c(O)c1C2=O)C=C(C(=O)CO)C[C@@H]3OC1CC(N)C(O)C(C)O1` (stereo partly drawn) the IC50 was 2310 nM. In the case of `COc1ccc(C(OCC(=O)C2=Cc3c(O)c4c(c(O)c3[C@@H](OC3CC(N)C(O)C(C)O3)C2)C(=O)c2c(OC)cccc2C4=O)(c2ccccc2)c2ccccc2)cc1` (stereo partly drawn), the IC50 is reported as > 5000 nM. With `CCCCC(=O)OCC(=O)C1=Cc2c(O)c3c(c(O)c2[C@@H](OC2CC(NC(=O)C(F)(F)F)C(O)C(C)O2)C1)C(=O)c1c(OC)cccc1C3=O` (stereo partly drawn) the IC50 was 2700 nM. Work on `COc1cccc2c1C(=O)c1c(O)c3c(c(O)c1C2=O)CC(C(C)=O)C[C@@H]3OC1CC(NC(=O)C(F)(F)F)C(O)C(C)O1` (stereo partly drawn) yielded an IC50 of 3950 nM. In the case of `COc1cccc2c1C(=O)c1c(O)c3c(c(O)c1C2=O)C=C(C(C)=O)C[C@@H]3OC1CC(NC(=O)C(F)(F)F)C(O)C(C)O1` (stereo partly drawn), the IC50 is reported as 2560 nM. Compound `COc1cccc2c1C(=O)c1c(O)c3c(c(O)c1C2=O)C[C@@](O)(C(C)=O)C[C@@H]3O[C@H]1C[C@H](N)[C@H](O)[C@H](C)O1` [DAUNORUBICIN] has an IC50 of 40 nM. In the case of `COc1cccc2c1C(=O)c1c(O)c3c(c(O)c1C2=O)C[C@@](O)(C(=O)CO)C[C@@H]3O[C@H]1C[C@H](N)[C@H](O)[C@H](C)O1` [DOXORUBICIN], the IC50 is reported as 66 nM.
